Source: PMC7530031 (Neuropharmacology, 2020)
“Also recorded” adds a separate entry of the source. Where two headings read alike, the source gives them in different places. Each block holds one compound with its values, some of them ahead of it.

Legend:
[1] = tested on: GluN1/GluN3 receptors; details: ref Grand et al., 2018; cited from earlier work
[2] = target: human GluN1^FA,TL/GluN3A receptors (Homo sapiens, UniProt Q8TCU5); format: cell-based
[3] = target: human GluN1/GluN3A receptors (Homo sapiens, UniProt Q8TCU5); format: cell-based
Method in brief: (§1)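 Xenopus oocyte two-electrode voltage clamp at −40 mV, 23°C. Human GluN1/GluN3A or rat GluN1–4a/GluN3B, with GluN1:GluN3 cRNA at 1:3. […] Concentration–response data normalized to responses without test compound, fitted by Hill equation for IC50, slope and residual minimum. Percent inhibition was 100×(1−Idrug/Icontrol) at fitted maximum. IC50 taken from mean log(IC50); 8–9 oocytes.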

[4] = target: rat GluN1/GluN3B receptors (rat GluN1–4a/GluN3B) (Rattus norvegicus, UniProt Q8VHN2); format: cell-based
Method in brief: as §1

[5] = target: rat GluN1–4a^FA,TL/GluN3B receptors (Rattus norvegicus, UniProt P35439+Q8VHN2, F484A/T518L); format: cell-based
[6] = tested on: GluN1/GluN2 NMDA receptors (GluN1 co-expressed with GluN2A-D); test: Selectivity test in Xenopus oocytes: GluN1/GluN2 NMDA receptors; format: cell-based
[7] = tested on: GluA1–4 AMPA receptors; test: Selectivity test in Xenopus oocytes: AMPA receptors; format: cell-based, rat, human; details: 20 μM; 100 μM glutamate
[8] = tested on: GluK1–2 and GluK2/GluK5 kainate receptors; test: Selectivity test in Xenopus oocytes: kainate receptors; format: cell-based, human; details: 20 μM; 100 μM glutamate (GluK2/K5: 100 μM AMPA)
[9] = tested on: GABA receptors (GABAA α1β2γ2S, GABAC ρ1); test: Selectivity test in Xenopus oocytes: GABA receptors; format: cell-based, rat; details: 20 μM; 100 μM GABA
[10] = target: T1, glycine receptors (α1) (Rattus norvegicus, UniProt P07727); test: Selectivity test in Xenopus oocytes: glycine receptors; format: cell-based; details: 20 μM; 100 μM glycine
T1 sequence (P07727 29-457): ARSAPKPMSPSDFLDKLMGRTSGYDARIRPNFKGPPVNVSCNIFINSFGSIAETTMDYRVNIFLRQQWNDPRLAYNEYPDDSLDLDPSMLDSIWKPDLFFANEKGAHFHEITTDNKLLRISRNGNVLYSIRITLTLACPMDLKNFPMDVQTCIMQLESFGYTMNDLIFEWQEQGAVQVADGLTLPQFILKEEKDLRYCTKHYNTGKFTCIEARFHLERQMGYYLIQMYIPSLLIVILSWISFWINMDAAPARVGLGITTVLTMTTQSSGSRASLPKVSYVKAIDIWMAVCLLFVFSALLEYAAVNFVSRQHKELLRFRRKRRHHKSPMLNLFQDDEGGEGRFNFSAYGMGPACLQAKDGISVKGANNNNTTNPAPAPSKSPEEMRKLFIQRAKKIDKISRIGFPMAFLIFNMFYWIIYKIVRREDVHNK

[11] = target: alpha7 nicotinic receptors (Rattus norvegicus, UniProt Q05941); test: Selectivity test in Xenopus oocytes: alpha7 nicotinic receptors; format: cell-based; details: 20 μM; 300 μM acetylcholine
[12] = target: muscle nicotinic receptors (α1β1δγ) (Rattus norvegicus, UniProt P18916+P25108+P25109+P25110); test: Selectivity test in Xenopus oocytes: muscle nicotinic receptors; format: cell-based; details: 20 μM; 1 μM acetylcholine
Method in brief: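 Two-electrode voltage clamp on Xenopus oocytes 2–5 days after cRNA injection; muscle nAChR subunits were injected 1:1:1:1. Recorded at 23°C and −40 mV in HEPES/BaCl2 saline, pH 7.4. Test compound at 20 μM was co-applied with agonist. Response was given as percent of control, taking control as the mean of responses before and after compound exposure.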

[13] = target: α2β4 nicotinic receptors (Rattus norvegicus, UniProt P09483+P12390); test: Selectivity test in Xenopus oocytes: α2β4 nicotinic receptors; format: cell-based; details: 20 μM; 10 μM acetylcholine
[14] = target: T2, P2X receptors (human P2X2) (Homo sapiens, UniProt Q9UBL9); test: Selectivity test in Xenopus oocytes: purinergic receptors; format: cell-based; details: 20 μM; 9 μM ATP
T2 sequence (Q9UBL9 1-471): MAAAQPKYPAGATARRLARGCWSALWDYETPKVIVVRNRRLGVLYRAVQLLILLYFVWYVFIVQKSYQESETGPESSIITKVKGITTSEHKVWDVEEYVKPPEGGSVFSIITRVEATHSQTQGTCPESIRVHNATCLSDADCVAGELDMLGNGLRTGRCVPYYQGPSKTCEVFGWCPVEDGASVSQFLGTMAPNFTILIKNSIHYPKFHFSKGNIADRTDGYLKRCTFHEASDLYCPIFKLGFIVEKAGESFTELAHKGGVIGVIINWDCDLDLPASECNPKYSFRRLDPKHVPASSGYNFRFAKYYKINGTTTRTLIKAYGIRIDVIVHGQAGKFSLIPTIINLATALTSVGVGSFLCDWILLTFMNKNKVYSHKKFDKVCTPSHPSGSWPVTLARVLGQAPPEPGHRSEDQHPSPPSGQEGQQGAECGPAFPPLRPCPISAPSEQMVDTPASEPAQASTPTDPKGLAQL

[15] = target: native GluN1/GluN3A receptors (Mus musculus, UniProt A2AIR5); format: cell-based; details: 30 μM; 1 μM CGP-78608; 10 mM glycine puffs; mouse P8–15 slices
[16] = tested on: GluN1/GluN2 NMDA receptors; format: cell-based; details: 30 μM; 0.5 mM NMDA puffs; mouse P8–15 slices
[17] = target: GluN1/GluN3A channels (Mus musculus, UniProt A2AIR5); test: Nonstationary variance analysis of neuronal glycine-evoked current responses; format: cell-based; details: 30 μM; VHOLD −60 mV; n = 5
Method in brief: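 Acute mouse hippocampal slices (P8–15), CA1 pyramidal cells, whole-cell at −60 mV, 32°C ACSF with gabazine, NBQX, DL-APV, strychnine and 1 μM CGP-78608. […] Compound at 30 μM or 0.15% DMSO bath-applied. Ten deactivation phases per condition at steady state, split into 50 segments, high-passed at 1 Hz. Variance–current fit gave unitary current; chord conductance assumed 0 mV reversal.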

[18] = tested on: GluN1/GluN3 receptors; details: ref Kvist et al., 2013a; cited from earlier work
[19] = tested on: GluN1; details: read-out: EC50 of glycine at GluN1; ref Grand et al., 2018; Kvist et al., 2013a; cited from earlier work
[20] = tested on: GluN3A; details: read-out: EC50 of glycine at GluN3A; ref Grand et al., 2018; Kvist et al., 2013a; cited from earlier work
[21] = 500 nM CGP-78608 plus 100 μM glycine

Chain of human GluN1^FA,TL/GluN3A receptors (Q8TCU5 24-1115, other chains not shown): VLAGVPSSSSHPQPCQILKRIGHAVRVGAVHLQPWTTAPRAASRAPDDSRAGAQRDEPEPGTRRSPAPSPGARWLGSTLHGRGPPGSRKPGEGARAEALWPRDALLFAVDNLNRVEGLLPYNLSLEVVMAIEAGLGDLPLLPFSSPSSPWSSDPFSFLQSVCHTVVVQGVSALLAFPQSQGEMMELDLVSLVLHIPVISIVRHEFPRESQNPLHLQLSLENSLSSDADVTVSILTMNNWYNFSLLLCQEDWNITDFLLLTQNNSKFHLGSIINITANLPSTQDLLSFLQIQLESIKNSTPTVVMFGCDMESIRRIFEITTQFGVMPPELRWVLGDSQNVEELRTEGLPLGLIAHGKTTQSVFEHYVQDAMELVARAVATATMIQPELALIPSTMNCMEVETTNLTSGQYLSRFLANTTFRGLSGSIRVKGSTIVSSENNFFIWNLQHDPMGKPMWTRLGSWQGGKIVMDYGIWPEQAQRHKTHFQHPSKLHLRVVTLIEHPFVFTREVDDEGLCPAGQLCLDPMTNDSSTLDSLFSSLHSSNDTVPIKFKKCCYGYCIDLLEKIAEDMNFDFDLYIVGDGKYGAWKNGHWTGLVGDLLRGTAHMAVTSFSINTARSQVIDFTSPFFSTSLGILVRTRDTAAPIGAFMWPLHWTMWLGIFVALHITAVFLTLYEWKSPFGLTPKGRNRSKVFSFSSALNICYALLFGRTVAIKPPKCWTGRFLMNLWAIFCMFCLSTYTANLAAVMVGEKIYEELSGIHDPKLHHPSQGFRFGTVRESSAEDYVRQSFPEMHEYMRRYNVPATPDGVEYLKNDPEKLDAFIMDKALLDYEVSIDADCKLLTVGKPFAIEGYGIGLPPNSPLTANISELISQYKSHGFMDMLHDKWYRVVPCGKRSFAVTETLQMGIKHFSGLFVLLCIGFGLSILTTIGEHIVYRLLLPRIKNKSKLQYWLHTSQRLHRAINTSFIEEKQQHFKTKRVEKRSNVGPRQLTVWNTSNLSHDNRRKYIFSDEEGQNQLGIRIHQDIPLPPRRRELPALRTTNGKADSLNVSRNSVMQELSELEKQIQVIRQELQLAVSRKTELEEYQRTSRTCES
Chain of human GluN1/GluN3A receptors (Q8TCU5 24-1115, other chains not shown): as above
Chain of rat GluN1/GluN3B receptors (rat GluN1–4a/GluN3B) (Q8VHN2 25-1002, other chains not shown): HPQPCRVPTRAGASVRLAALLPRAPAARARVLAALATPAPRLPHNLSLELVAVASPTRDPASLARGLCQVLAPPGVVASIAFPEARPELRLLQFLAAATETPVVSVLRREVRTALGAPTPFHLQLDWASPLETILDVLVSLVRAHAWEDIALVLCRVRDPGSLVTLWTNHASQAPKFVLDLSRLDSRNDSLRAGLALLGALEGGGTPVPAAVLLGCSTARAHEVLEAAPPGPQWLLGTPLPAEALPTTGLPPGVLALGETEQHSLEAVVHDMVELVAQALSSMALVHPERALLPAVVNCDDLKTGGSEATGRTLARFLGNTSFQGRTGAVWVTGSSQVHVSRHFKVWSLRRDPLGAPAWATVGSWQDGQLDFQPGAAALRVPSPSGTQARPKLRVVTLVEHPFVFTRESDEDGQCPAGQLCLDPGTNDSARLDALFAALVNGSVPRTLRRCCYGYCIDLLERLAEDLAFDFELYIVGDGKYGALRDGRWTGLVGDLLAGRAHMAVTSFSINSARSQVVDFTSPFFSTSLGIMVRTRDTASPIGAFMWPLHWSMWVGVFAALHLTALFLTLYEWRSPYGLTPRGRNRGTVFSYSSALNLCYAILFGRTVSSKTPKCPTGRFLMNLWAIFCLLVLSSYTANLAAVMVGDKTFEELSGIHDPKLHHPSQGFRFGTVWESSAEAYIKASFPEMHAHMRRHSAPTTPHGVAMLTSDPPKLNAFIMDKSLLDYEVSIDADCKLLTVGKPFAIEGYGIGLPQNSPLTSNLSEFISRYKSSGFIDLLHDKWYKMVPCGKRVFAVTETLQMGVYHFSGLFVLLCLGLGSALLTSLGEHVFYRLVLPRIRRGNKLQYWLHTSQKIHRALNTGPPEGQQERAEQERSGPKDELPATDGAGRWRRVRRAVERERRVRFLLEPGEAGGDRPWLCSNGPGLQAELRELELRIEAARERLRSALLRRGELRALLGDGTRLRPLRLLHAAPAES
Chain of rat GluN1–4a^FA,TL/GluN3B receptors (Q8VHN2 25-1002, other chains not shown): as above
Chain of native GluN1/GluN3A receptors (A2AIR5 27-1135, other chains not shown): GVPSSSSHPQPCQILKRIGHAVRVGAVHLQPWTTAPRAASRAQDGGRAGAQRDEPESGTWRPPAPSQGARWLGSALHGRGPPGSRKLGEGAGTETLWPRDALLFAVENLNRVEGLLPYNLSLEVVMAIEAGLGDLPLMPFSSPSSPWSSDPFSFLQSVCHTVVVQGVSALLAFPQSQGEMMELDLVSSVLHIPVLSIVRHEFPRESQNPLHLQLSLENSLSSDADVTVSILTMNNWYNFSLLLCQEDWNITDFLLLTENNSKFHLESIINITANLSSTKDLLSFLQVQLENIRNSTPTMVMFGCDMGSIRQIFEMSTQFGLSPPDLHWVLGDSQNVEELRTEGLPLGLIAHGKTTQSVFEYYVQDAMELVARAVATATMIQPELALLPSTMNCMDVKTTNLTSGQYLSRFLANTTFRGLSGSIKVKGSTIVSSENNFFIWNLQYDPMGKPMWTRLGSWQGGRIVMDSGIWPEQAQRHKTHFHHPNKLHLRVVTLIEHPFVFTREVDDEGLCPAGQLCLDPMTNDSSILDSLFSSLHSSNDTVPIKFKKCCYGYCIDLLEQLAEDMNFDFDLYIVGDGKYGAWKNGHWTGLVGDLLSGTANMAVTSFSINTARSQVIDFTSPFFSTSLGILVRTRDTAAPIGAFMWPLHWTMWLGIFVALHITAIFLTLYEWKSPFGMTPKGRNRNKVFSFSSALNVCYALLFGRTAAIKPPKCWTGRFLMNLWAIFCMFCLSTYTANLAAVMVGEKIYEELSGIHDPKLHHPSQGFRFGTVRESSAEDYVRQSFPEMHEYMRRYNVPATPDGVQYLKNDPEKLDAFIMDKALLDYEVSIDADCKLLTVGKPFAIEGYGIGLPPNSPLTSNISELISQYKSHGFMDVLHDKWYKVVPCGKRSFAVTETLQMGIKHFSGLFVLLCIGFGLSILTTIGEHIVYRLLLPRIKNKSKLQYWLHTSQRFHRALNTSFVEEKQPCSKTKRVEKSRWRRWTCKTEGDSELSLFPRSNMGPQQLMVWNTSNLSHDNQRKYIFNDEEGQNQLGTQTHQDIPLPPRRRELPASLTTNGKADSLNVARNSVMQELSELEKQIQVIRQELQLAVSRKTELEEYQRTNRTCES
Chain of alpha7 nicotinic receptors (Q05941 23-502): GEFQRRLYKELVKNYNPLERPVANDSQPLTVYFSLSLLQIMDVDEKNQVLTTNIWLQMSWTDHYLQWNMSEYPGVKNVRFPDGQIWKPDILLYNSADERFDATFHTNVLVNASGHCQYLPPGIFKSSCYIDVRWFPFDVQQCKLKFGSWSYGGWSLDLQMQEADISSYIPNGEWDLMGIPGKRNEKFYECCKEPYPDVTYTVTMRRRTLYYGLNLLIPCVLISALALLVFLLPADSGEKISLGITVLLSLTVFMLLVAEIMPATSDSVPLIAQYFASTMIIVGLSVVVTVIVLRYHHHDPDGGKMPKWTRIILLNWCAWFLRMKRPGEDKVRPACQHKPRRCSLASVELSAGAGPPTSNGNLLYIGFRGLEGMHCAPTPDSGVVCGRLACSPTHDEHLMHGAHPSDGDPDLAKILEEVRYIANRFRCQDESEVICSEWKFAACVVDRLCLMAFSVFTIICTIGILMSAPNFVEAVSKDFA
Chain of α2β4 nicotinic receptors (P09483 31-630): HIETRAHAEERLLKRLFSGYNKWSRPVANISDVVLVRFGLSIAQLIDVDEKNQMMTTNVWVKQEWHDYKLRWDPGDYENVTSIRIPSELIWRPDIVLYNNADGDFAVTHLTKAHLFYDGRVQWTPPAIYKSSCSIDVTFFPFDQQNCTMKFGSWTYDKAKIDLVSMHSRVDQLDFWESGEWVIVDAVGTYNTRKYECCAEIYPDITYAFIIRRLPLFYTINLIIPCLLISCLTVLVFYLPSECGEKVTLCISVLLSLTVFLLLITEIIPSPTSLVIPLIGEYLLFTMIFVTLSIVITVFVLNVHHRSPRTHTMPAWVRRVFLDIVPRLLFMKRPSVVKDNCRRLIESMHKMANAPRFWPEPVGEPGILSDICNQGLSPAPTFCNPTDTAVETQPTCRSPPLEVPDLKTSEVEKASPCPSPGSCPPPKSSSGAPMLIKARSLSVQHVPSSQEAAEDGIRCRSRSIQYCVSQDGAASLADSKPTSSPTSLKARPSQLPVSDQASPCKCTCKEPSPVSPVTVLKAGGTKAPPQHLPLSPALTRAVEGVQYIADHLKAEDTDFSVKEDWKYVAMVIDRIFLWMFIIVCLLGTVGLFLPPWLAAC
Chain of α2β4 nicotinic receptors (P12390 25-500): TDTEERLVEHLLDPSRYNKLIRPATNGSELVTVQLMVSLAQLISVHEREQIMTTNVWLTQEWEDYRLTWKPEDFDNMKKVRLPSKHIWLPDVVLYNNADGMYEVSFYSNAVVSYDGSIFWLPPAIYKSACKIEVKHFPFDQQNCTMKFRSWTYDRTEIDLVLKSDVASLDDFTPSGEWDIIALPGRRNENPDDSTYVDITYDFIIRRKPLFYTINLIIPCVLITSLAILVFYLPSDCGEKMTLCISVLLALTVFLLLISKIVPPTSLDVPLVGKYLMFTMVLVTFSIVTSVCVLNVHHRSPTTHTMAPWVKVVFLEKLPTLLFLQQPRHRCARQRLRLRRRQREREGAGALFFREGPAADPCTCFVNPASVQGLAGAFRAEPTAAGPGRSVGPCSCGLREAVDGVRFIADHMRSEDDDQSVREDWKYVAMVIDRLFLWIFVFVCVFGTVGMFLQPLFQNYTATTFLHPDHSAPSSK
Chain of GluN1/GluN3A channels (A2AIR5 27-1135, other chains not shown): as the sequence (A2AIR5 27-1135, other chains not shown) above

Structure (SMILES): C[C@@H](NCc1cc(Br)cc2[nH]c(=O)c(=O)[nH]c12)P(=O)(O)O.Cl [CGP-78608, [(1 S)-1-[[(7-bromo-1,2,3,4-tetrahydro-2,3-dioxo-5-quinoxalinyl)methyl]amino]ethyl]phosph onic acid hydrochloride]
effect on activation of GluN1/GluN3 receptors [1]: can dramatically enhance activation of GluN1/GluN3 receptors

response in the presence of compound, % of control ([2]; 10 μM EU1180–438, 1 mM glycine): 29 ± 4.2 % of control | response in the presence of compound, % of control ([2]; 10 μM EU1180–438, 3 mM glycine): 29 ± 4.2 % of control | IC50 ([2]; IC50, pH 6.8): 4.2 µM | IC50 ([2]; IC50, pH 7.4, 1 mM glycine, holding potential −40 mV, mean of individual fits): 3.5 µM | % Inhibition (fitted maximum at saturating test compound) ([2]; pH 6.8): 72% | % Inhibition (fitted maximum at saturating test compound) ([2]; pH 7.4, 1 mM glycine, −40 mV): 82% | Slope (Hill slope, Fig. 1C) ([2]; responses activated by 1000 μM glycine): 1.3 | Slope (Hill slope, Fig. 1D) [3, 21]: 1.5 | minimum (residual current at saturating concentration, Fig. 1D) [3, 21]: 15% | % Inhibition (fitted maximum at saturating test compound) ([3]; pH 7.4, 0.5 μM CGP-78608): 85% | Slope (Hill slope, Fig. 1D) [4, 21]: 1.5 | minimum (residual current at saturating concentration, Fig. 1D) [4, 21]: 7% | % Inhibition (fitted maximum at saturating test compound) ([4]; pH 7.4, 0.5 μM CGP-78608): 93% | IC50 [5]: 5.2 µM | % inhibition at saturating concentrations determined from the fitted curve ([5]; data not shown): 82% | activity at GluN1/GluN2 NMDA receptors ([6]; 20 μM, 100 μM glutamate/100 μM glycine): virtually no activity | activity at recombinant GluN1/GluN2 NMDA receptors (library screen) ([6]; screen): no detectable activity | activity at AMPA receptors [7]: virtually no activity | activity at kainate receptors [8]: virtually no activity | activity at GABA receptors [9]: virtually no activity | activity at glycine receptors [10]: virtually no activity | activity at alpha7 nicotinic receptors [11]: virtually no activity | activity at muscle nicotinic receptors [12]: modestly inhibited | activity at α2β4 nicotinic receptors [13]: modestly inhibited | activity at P2X receptors [14]: inactive | average chord conductance of GluN1/GluN3A channels in the presence of compound [17]: 6.3 ± 0.90 pS
Structure (SMILES): COc1ccc(OCC(c2ccc(OC)cc2)N2Cc3ccccc3C2=O)cc1 (stereo not shown) [EU1180–438, 2-(2-(4-methoxyphenoxy)-1-(4-methoxyphenyl)ethyl)isoindolin-1-one]
dependence of inhibition on glycine concentration ([2]; 10 μM EU1180–438, 1 mM vs 3 mM glycine): not altered by increasing glycine concentration | effect on glycine-activated responses of native GluN1/GluN3A receptors [15]: inhibited significantly; also recorded: strong inhibition | effect on NMDA-activated responses mediated by GluN1/GluN2 NMDA receptors [16]: does not affect current responses; also recorded: not modulated

Structure (SMILES): O=C(O)c1cc(C(=O)c2ccc(Cl)cc2Cl)c[nH]1 [TK30]
preference for GluN1/GluN3 over GluN1/GluN2 receptors [18]: 5- to 10 fold

Structure (SMILES): O=c1[nH]c2nonc2nc1O [TK80]
preference for GluN1/GluN3 over GluN1/GluN2 receptors [18]: 5- to 10 fold

Structure (SMILES): NCC(=O)O [glycine]
EC50 [19]: […] | EC50 [20]: 10 to 60 µM
